Results: paper PMC12218390 (Scientific Reports, 2025)

Key:
BHK-21 cells = assay: MTT assay for Maximum Non-Toxic Dose; assay type: cell-based
[1] = test system: Dengue virus type-2 (DENV2) in BHK-21 cells; assay: Cytopathic effect; assay type: cell-based; conditions: DENV2-infected BHK-21 cells; concentrations within MNTD
Procedure, shortened: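 Maximal non-toxic dose in BHK-21 cells was first set by MTT. Cells were seeded at 1 × 10⁵/well and infected with DENV2 (MOI 0.02, DMEM with 2% FBS) for 1 h at 37 °C, 5% CO₂. At 1 h post-infection, compounds diluted in DMEM (2% FBS) within the non-toxic range were added, with castanospermine as the positive control. CPE was scored by phase-contrast microscopy, in triplicate.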

HaCaT cells = assay: MTT cytotoxicity assay; assay type: cell-based, human; conditions: 100 µg/mL
Procedure, shortened: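 HaCaT keratinocytes were grown in DMEM with 10% FBS and 1% antibiotic-antimycotic at 37 °C, 5% CO₂. Cells were seeded at 1 × 10⁴/well for 24 h, then exposed to 1 to 100 µg/mL for 48 h, with 5-FU as the positive control and untreated cells as baseline. MTT (5 mg/mL) was added for 4 h, then SDS/DMF lysis buffer for 2 h, and plates read at 570 nm as percentage proliferation. Lower concentrations were retested to derive IC50 ± SE.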

[2] = DPPH free radical scavenging assay; assay type: physicochemical; conditions: ascorbic acid as reference
Procedure, shortened: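 DPPH (4 mg/100 ml in methanol) was mixed with test compound or ascorbic acid at 1 to 500 µg/ml in methanol. The control was DPPH plus methanol, and methanol alone served as blank. Samples were incubated 20–30 min at 37 °C and the decrease in absorbance at 515 nm read. Percentage scavenging was calculated from control versus sample absorbance, in triplicate.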

O=c1oc2ccccc2c(N(c2ccccc2)c2ccccc2)c1I [Compound T6, 4-diphenylamino-3-iodocoumarin]
Maximal non-toxic dose (MNTD) (BHK-21 cells): 0.1 µg/mL
Inhibition / reduction in cytopathic effects [1]: did not exhibit significant inhibition of cytopathic effects
Cell death (HaCaT cells): very low percentages of cell death

O=c1cc(Nc2ccccc2)c2ccccc2o1 [Compound T5, 4-phenylaminocoumarin]
Maximal non-toxic dose (MNTD) (BHK-21 cells): 0.1 µg/mL
Inhibition / reduction in cytopathic effects [1]: did not exhibit significant inhibition of cytopathic effects
Cell death (HaCaT cells): very low percentages of cell death

O[C@H]1[C@H](O)[C@@H](O)CN2CC[C@H](O)[C@H]12 [castanospermine, reference compound]
Inhibition / reduction in cytopathic effects [1]: 68%

Cc1ccc(S(=O)(=O)[O-])cc1.Nc1c([I+]c2ccccc2)c(=O)oc2ccccc12 [Compound T2, 4-amino-3-phenyliodoniocoumarin tosylate]
Inhibition / reduction in cytopathic effects [1]: up to 12%
DPPH radical scavenging IC50 [2]: ≥ 50 µg/mL
Cell death (HaCaT cells): more than 60%

O=c1oc2ccccc2c(Nc2ccccc2)c1I [Compound T4, 3-iodo-4-phenylaminocoumarin]
Maximal non-toxic dose (MNTD) (BHK-21 cells): 1 µg/mL
Inhibition / reduction in cytopathic effects [1]: up to 12%
Cell death (HaCaT cells): more than 60%

Nc1cc(=O)oc2ccccc12 [Compound T1, 4-aminocoumarin]
Maximal non-toxic dose (MNTD) (BHK-21 cells): 2.5 µg/mL
Inhibition / reduction in cytopathic effects [1]: did not exhibit significant inhibition of cytopathic effects
Cell death (HaCaT cells): very low percentages of cell death
